Screens (PubChem)
Rows were chosen to be rich in hits. Some 4.6% of all compounds tested hit in one or more screens of this group.
TAAR1 ag: human TAAR1 agonism | Q96RJ0 | actives 0.99% (n = 360,000) | AID 624467 | activation, % at 3 µM | CHO RD-HGA16 TAAR1, Fluo-8 calcium fluorescence; vehicle wells 0%, saturating PEA agonist 100%;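 active = activation above the mean activation of all test compounds in the run plus 3 SD, cut at about 38% in these data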
Target sequence (Q96RJ0 whole entry, looked up): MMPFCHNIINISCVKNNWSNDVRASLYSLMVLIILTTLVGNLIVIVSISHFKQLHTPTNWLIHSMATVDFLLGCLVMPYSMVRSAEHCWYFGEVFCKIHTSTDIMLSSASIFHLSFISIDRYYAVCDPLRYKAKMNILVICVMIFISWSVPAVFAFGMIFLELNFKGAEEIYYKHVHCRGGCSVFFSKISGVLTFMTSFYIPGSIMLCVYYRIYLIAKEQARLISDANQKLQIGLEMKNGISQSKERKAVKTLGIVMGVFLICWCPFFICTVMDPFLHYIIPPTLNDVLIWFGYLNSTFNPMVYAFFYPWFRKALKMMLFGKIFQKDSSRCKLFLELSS
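Repeats: no replicates (n 1) | Material: CHO-derived RD-HGA16 cells with stable Gα16 and human TAAR1 | Technique: Kinetic Fluo-8 calcium fluorescence | Schedule: 17-24 h seeding, 75 min 37 °C dye, 30 min RT | Evaluation: % activation from peak over basal fluorescence ratio, DMSO-to-PEA scaled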
TAAR1 antagonist: antagonists of human TAAR1; CHO RD-HGA16 TAAR1, Fluo-8 calcium fluorescence, antagonist; inhibition, % at 3 µM; actives 1.5% (n = 360,000);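 active = inhibition above a per-plate cutoff, the mean inhibition of test compounds on that plate plus 3 SD, cut at about 49% in these data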
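Test system: CHO RD-HGA16 cells bearing hTAAR1 | Reagent: β-PEA, EC80 | Compound dosing: 3 µM, single point | Schedule: Dye loading 75 min at 37 °C, then 30 min room temperature | Signal: Calcium fluorescence with Fluo-8 | Evaluation: Percent inhibition of PEA-evoked calcium signal, max/basal emission ratio | Control set: DMSO-only wells and EC80 β-PEA-stimulated wells | Repeats: Singlicate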
OX1R antag-1: OX1R (human) antagonism; O43613; OX1R-expressing cells, FRET antagonist read-out; inhibition, % at 6.6 µM; actives 1.8% (n = 330,000); AID 485270; in the data active = inhibition mostly above about 38%, no sharp cut-off; inactive = mostly below about 40%
OX1R antag-2: antagonists of human orexin 1 receptor. O43613. CHO/OX1R cells, Fluo-8 calcium fluorescence, orexin A. inhibition, % at 5 µM. actives 0.43% (n = 330,000). AID 434989;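 active = inhibition above its plate's threshold, mean inhibition of all tested compounds on the plate plus 3 SD, cut at about 37% in these data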
GPR7 antagonist: human neuropeptides B/W receptor 1 antagonism; P48145; AID 1861; GPR7-expressing cells, fluorescence antagonist assay; actives 1.1% (n = 290,000); inhibition, % at 4.4 µM; in the data active = inhibition above about 16%, passing the limit was not always enough;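 note: cells stimulated with the agonist NPW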
CHO parental Ca: signal in parental CHO cells, OX1R antagonist counter-screen | parental CHO-K1, ATP-induced calcium, Fluo-8 fluorescence | inhibition, % at 5.6 µM | actives 0.63% (n = 330,000) | AID 463079;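 active = inhibition above that plate's mean sample inhibition plus 3 SD, cut at about 26% in these data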
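Material: parental CHO cells / Compound: single nominal dose of 5.6 µM per compound / Signal: Fluo-8 fluorescence / Replicates: singlicate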
TAAR1 ag confirm: human TAAR1 agonism, confirmed. shares compounds with TAAR1 ag. CHO RD-HGA16 TAAR1, Fluo-8 calcium fluorescence; scaled: DMSO 0%, maximal phenethylamine 100%. activation, % at 3 µM. actives 82% (n = 2,400). AID 651783;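 active = activation above a cutoff set at the run's mean compound activation plus 3 SD, cut at about 39% in these data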
Ga16 ag counter: counter-screen for TAAR1 agonists: nonselective agonists in parental cells; shares compounds with TAAR1 ag; CHO-Ga16 parental, Fluo-8 calcium fluorescence; normalized to maximal ATP response, DMSO zero; activation, % at 3 µM; actives 50% (n = 2,400);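 active = activation above the run cutoff, the mean activation over all tested wells plus 3 SD, cut at about 12% in these data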
TAAR1 desensitize: human TAAR1 agonist that also desensitizes the receptor. shares compounds with TAAR1 ag. CHO RD-HGA16 hTAAR1, Fluo-8 calcium, beta-PEA response inhibition. inhibition, % at 3 µM. actives 46% (n = 2,400). AID 651951;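 active = inhibition above the run cutoff, the mean inhibition of all test compounds plus 3 SD, cut at about 49% in these data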;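 note: beta-PEA stimulus applied at its EC80; loss of beta-PEA calcium signal after compound pretreatment read as receptor desensitization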
Ga16 nonsel ant: nonselective Ga16 antagonist in TAAR1 agonist counter-screen; CHO-Ga16 ATP-induced calcium, Fluo-8 fluorescence; inhibition, % at 3 µM; shares compounds with TAAR1 ag; actives 39% (n = 2,400);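 active = inhibition above the plate's mean compound inhibition plus 3 SD, computed per plate, cut at about 22% in these data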
Each line names hits and unclear results; the compound was inactive in the other large screens (follow-up assays come after a bar, where shown).

Nc1ccn([C@@H]2O[C@H](C(=O)N[C@H](Cc3ccccc3)C(=O)NCC(F)(F)F)[C@@H](O)[C@H]2O)c(=O)n1	none (no result: OX1R antag-1, OX1R antag-2, GPR7 antagonist, CHO parental Ca)
C[C@H]1Cn2cnc(C(=O)N(C)Cc3ccccc3)c2C(=O)N1	none (no result: OX1R antag-1, OX1R antag-2, GPR7 antagonist, CHO parental Ca)
C=CCC[C@H](Cc1ccc(F)cc1)C(=O)OC[C@H](Cc1c[nH]c2ccccc12)NC(=O)[C@@H](CC=C)CC(=O)NCCO	TAAR1 ag 64.6, TAAR1 antagonist 74.5 (no result: GPR7 antagonist) | TAAR1 ag confirm inactive | Ga16 ag counter 25.0 | TAAR1 desensitize 68.8 | Ga16 nonsel ant 52.8
BrC(=C\c1ccccc1)/C=N/n1cnnc1	TAAR1 ag 98.2 (no result: OX1R antag-1, OX1R antag-2, CHO parental Ca) | TAAR1 ag confirm 38.1 | Ga16 ag counter 37.5 | TAAR1 desensitize inactive | Ga16 nonsel ant inactive
O=C(N[C@H](C(=O)N1CCC[C@H]1C(=O)NCCc1ccccc1Cl)C1CCCCC1)c1ccccc1	TAAR1 ag 64, TAAR1 antagonist 66 (no result: OX1R antag-1, OX1R antag-2, GPR7 antagonist, CHO parental Ca) | TAAR1 ag confirm 76 | Ga16 ag counter inactive | TAAR1 desensitize 85 | Ga16 nonsel ant inactive
COC(=O)c1cc(NC(=O)c2ccccc2)c(=O)oc1/C=C/Nc1ccc(Oc2ccccc2)cc1	TAAR1 ag 50, TAAR1 antagonist 68 (no result: OX1R antag-1, OX1R antag-2, CHO parental Ca) | TAAR1 ag confirm 62 | Ga16 ag counter 73 | TAAR1 desensitize 85 | Ga16 nonsel ant 87
O=C(Cc1cccs1)Nc1cc(S(=O)(=O)N2CCCCC2)ccc1Cl	none (no result: GPR7 antagonist)
COC1OCC(O)C(NC(=O)N(C)N=O)C1O (stereo not drawn)	none (no result: OX1R antag-1, OX1R antag-2, GPR7 antagonist, CHO parental Ca)
COc1cccc(C(=O)N[C@H](C(=O)N2CCC[C@H]2C(=O)NCCc2ccccc2Cl)C2CCCCC2)c1	TAAR1 ag 52, TAAR1 antagonist 55 (no result: OX1R antag-1, OX1R antag-2, GPR7 antagonist, CHO parental Ca) | TAAR1 ag confirm 79 | Ga16 ag counter inactive | TAAR1 desensitize 86 | Ga16 nonsel ant inactive
COc1ccc(CCNCCC(c2ccccc2)c2ccccc2)cc1OC	none (no result: OX1R antag-1, OX1R antag-2, GPR7 antagonist, CHO parental Ca)
COc1ccc(Cn2c(C)nc3ccc([N+](=O)[O-])cc3c2=O)cc1	none
O=C(c1ccc(-n2cncn2)c2ccoc12)N1CCOCC1	none (no result: OX1R antag-1, OX1R antag-2, GPR7 antagonist, CHO parental Ca)
Cc1ccc(/C=N\Nc2cn[nH]c(=O)c2Cl)cc1	TAAR1 ag 41 | TAAR1 ag confirm 62 | Ga16 ag counter inactive | TAAR1 desensitize inactive | Ga16 nonsel ant inactive
O=C(NCCc1cccs1)c1ccc(Cl)cc1	TAAR1 ag 79 | TAAR1 ag confirm 84 | Ga16 ag counter inactive | TAAR1 desensitize 76 | Ga16 nonsel ant inactive
Cc1nnsc1S(=O)c1ccc(Cl)cc1 (stereo not drawn)	none
CN(C)/C=C1\C=C2C(=O)c3ccccc3N2C1=O	TAAR1 ag 413.1, TAAR1 antagonist 87.0, OX1R antag-2 46.5, CHO parental Ca 50.2 | TAAR1 ag confirm active | Ga16 ag counter active | TAAR1 desensitize 104.4 | Ga16 nonsel ant 93.7
Cc1ccsc1/C=N\Nc1cn[nH]c(=O)c1Cl	TAAR1 ag 74, TAAR1 antagonist 54 | TAAR1 ag confirm 87 | Ga16 ag counter inactive | TAAR1 desensitize 77 | Ga16 nonsel ant inactive
O=[N+]([O-])c1ccc(N/N=C/c2cccc(O)c2)cc1	TAAR1 ag 58.8 | TAAR1 ag confirm 42.8 | Ga16 ag counter inactive | TAAR1 desensitize inactive | Ga16 nonsel ant inactive
